For one series, the system named is HeLa-Htt103Q cells. Put plainly: Htt103Q aggregate assay, cellular model of Huntington's disease. The format is cell-based. As to conditions: HeLa cells expressing CFP-htt103Q, 20 μM peptide, aggregates <1 μm. Summed up: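 HeLa cells expressing CFP-Htt103Q were treated with peptide, then fixed in 2% PFA in PBS. An observer blinded to condition counted CFP-positive aggregates <1 μm by fluorescence microscopy. Scores were the percentage of cells carrying small aggregates and the number of small aggregates per cell.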

Series [1] deals with HeLa cells stably expressing GFP-LC3. Put plainly: GFP-LC3 puncta assay of autophagic flux, with and without bafilomycin A1. The class given is cell-based. Summed up:
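HeLa cells stably expressing GFP-LC3 were given peptide for 2 h in serum-free Opti-MEM acidified with 0.15% (v/v) 6 N HCl, with or without bafilomycin A1. Cells were fixed in 2% PFA in PBS and GFP-LC3 puncta per cell were counted by fluorescence microscopy, with ≥100 cells per sample. Triplicate samples, mean ± SEM, t test versus DMSO; ≥3 independent experiments.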

Series [2] can be described thus: Solubility as observed by the authors. The format is physicochemical.

These results are taken from publication PMC5473019 (Journal of the American Chemical Society, 2017).

*1 amine or outer side, *2 acyl side, *3 side chain or, on linkers, in order; H or OH if unused. Where a SMILES comes first, the peptide text is derived from it. Bridges are numbered along the chain shown (N, C = ends). [ ]: non-standard residue; d: D form. The star is where a group is joined. oXylylene = c1ccc(C[*:2])c(C[*:1])c1; Pent4ynoyl = C#CCCC(=O)*

On to `C#CCCC(=O)N[C@H](C(=O)N[C@@H]1CSCc2ccccc2CSC[C@H](C(=O)N[C@@H](Cc2ccccc2)C(=O)N[C@@H](Cc2c[nH]cn2)C(=O)N[C@H](C(=O)N[C@@H](Cc2c[nH]c3ccccc23)C(=O)N[C@@H](Cc2c[nH]cn2)C(N)=O)[C@@H](C)CC)NC(=O)[C@H](C)NC(=O)[C@H](CC(N)=O)NC1=O)C(C)C` [DD5-o] (Pent4ynoyl-V[dC]NA[dC]FHIWH-NH2; linker 2-5 via oXylylene), for which, in the series with HeLa-Htt103Q cells, the “number of small htt103Q aggregates observed per cell” value is “significant decrease” and the “percentage of cells that have small htt103Q aggregates” value is “significant decrease”. For the same molecule, in series [1] (10 μM peptide, 2 h), the “extent of autophagy induction relative to Tat-Beclin 1 (GFP-LC3 puncta)” value is listed as “slightly less activity than Tat-Beclin 1”. Moreover, the “change in GFP-LC3 puncta upon cotreatment with Baf A1” value in series [1] (peptide 2 h plus bafilomycin A1) was “further increase in GFP-LC3 puncta”. Also, the solubility in water entry in series [2] (judged for 2D-NMR experiments) is “not soluble enough in water for 2D-NMR experiments”.
Turning to “(HT)-VcNAcFHIWH (sidechain bridge or staple) [HT-DD5-o]”, the “solubility compared with DD5-o” value in series [2] (medium not stated, N-terminal tag attached to DD5-o) is listed as “equally soluble as DD5-o”.
